Results taken from article PMC8891099 (Clinical Pharmacokinetics, 2021).
Values after ≈ are worked out from the molar mass of the structure shown.

Legend:
[1] = tested on: patients with CKD and T2D; test: FIDELIO-DKD phase III study, kidney outcome events; type: in vivo, human; details: finerenone group, 504 of 2833 patients, median follow-up of 2.6 years
[2] = tested on: patients with CKD and T2D; test: Parametric time-to-event exposure-response; type: in vivo; details: Homo sapiens, read-out: EC50 (half-maximal drug effect concentration)
Method in brief: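 Parametric time-to-event model (Weibull hazard) for the first composite kidney event, with exposure-response as an Emax function driven by central-compartment concentration. Input was individual concentration-time profiles from post-hoc PK estimates, actual dosing history and covariates; typical PK parameters were used for subjects lacking them. Delay and Hill coefficient were tested. Checked by visual predictive checks with observed dropout.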

[3] = tested on: patients with CKD and T2D; details: corresponding to sustained eGFR decrease ≥ 57%, under finerenone treatment ref 3; cited from earlier work
[4] = Population pharmacokinetic model of finerenone in FIDELIO-DKD; type: in vivo, human
Method in brief: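 Nonlinear mixed-effects model of sparse plasma levels after oral 10 or 20 mg once daily. Sampling was a month-4 trough plus post-dose samples at any time on yearly visits. Structure: two compartments with equal volumes, transit-compartment absorption and first-order elimination, starting from a phase IIb model. Covariate search used single addition and forward inclusion at p 0.01 and backward deletion at p 0.001.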

[5] = covariate parameter, population PK model
[6] = inter-individual variability, population PK model
[7] = population PK model estimate, FIDELIO-DKD patients

CCOc1ncc(C)c2c1[C@H](c1ccc(C#N)cc1OC)C(C(N)=O)=C(C)N2 [finerenone]
patients with a kidney event contributing to the composite endpoint [1]: 17.8%
EC50 [2]: 0.166 ng/mL (≈ 0.439 nM)
reduction of secondary endpoint doubling of serum creatinine [3]: 32%
Effect for Korean subjects on Vc/F [4, 5]: 1.29
Effect of body weight on Vc/F [4, 5]: 0.501
Absorption lag time ([4]; fixed in population PK model): 0.215 (fixed) h
Ratio Vp/F and Vc/F ([4]; fixed in population PK model): 1 (fixed)
Relative bioavailaility ([4]; fixed in population PK model): 1 (fixed)
Covariance CL/F × Vc/F [4, 6]: 0.0442
ω^2 Vc/F [4, 6]: 0.104
dose linearity of pharmacokinetics ([4]; over the investigated dose range (10 and 20 mg once daily)): dose linear
Inter-individual variability of CL/F expressed as CV ([4]; population PK model): ^aShrinkage was 26.6%, variability expressed as CV: 31.8%
Inter-individual variability of Vc/F expressed as CV ([4]; population PK model): ^bShrinkage was 47.8%, variability expressed as CV: 33.0%
CL/F [4, 7]: 29.9 L/h
Q/F [4, 7]: 0.335 L/h
Vc/F [4, 7]: 113 L
Ka ([4]; population PK model estimate, FIDELIO-DKD patients, oral 10 or 20 mg once daily): 22.5 h⁻¹
σ^2 ([4]; residual error, population PK model): 0.313
